Results: publication PMC7985749 (CNS Drugs, 2021)

How the values were obtained:
[1] = CSF pharmacokinetics substudy; assay type: in vivo, human; details: for Kp at 2 h / Kp at 6 h / Kp at 12 h / concentration at 2 h / concentration at 6 h / concentration at 12 h: male, human, oral; for Kp at 2 h / Kp at 6 h / Kp at 12 h: CSF / unbound plasma
Procedure, shortened: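 Open-label cohorts of healthy volunteers got a single oral dose of 2 or 4 mg. CSF and plasma were sampled predose and at preset timepoints, n = 3 subjects per timepoint. Levels were measured by GLP-validated LC-MS/MS: ethyl acetate liquid–liquid extraction, C18 column, positive ESI, deuterated internal standard. LLOQ was 50 pg/mL (CSF) and 10 pg/mL (plasma). Unbound plasma concentration was total corrected by an in vitro dialysis fraction unbound.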

[2] = Adverse events / TEAEs, MAD cohort; assay type: in vivo, human

Nc1nnc(CN[C@@H]2C[C@H]2c2ccc(OCc3ccccc3)cc2)o1 [vafidemstat]
Blood–brain barrier crossing ([1]; CSF cohort, quantifiable CSF concentrations from 2 h post-dose): shown to cross the human blood–brain barrier
Kp at 2 h ([1]; 2 mg): 0.78
Kp at 6 h ([1]; 2 mg): 0.74
Kp at 12 h ([1]; 2 mg): 0.92
Kp at 2 h ([1]; 4 mg): 0.69
Kp at 6 h ([1]; 4 mg): 0.83
Kp at 12 h ([1]; 4 mg): 0.91
concentration at 2 h ([1]; CSF, 2 mg): 0.239 ng/mL
concentration at 6 h ([1]; CSF, 2 mg): 0.181 ng/mL
concentration at 12 h ([1]; CSF, 2 mg): 0.17 ng/mL
concentration at 2 h ([1]; CSF, 4 mg): 0.387 ng/mL
concentration at 6 h ([1]; CSF, 4 mg): 0.734 ng/mL
concentration at 12 h ([1]; CSF, 4 mg): 0.55 ng/mL
concentration at 2 h ([1]; plasma (unbound), 2 mg): 0.316 ng/mL
concentration at 6 h ([1]; plasma (unbound), 2 mg): 0.248 ng/mL
concentration at 12 h ([1]; plasma (unbound), 2 mg): 0.186 ng/mL
concentration at 2 h ([1]; plasma (unbound), 4 mg): 0.59 ng/mL
concentration at 6 h ([1]; plasma (unbound), 4 mg): 0.871 ng/mL
concentration at 12 h ([1]; plasma (unbound), 4 mg): 0.609 ng/mL
Number of AEs related to the study treatment ([2]; MAD stage, healthy young volunteers, with vafidemstat): 44
Number of TEAEs (% of total TEAEs): Asthenia ([2]; MAD, 0.2 mg/day, n = 6): 2 (3.3) n (%)
Number of TEAEs (% of total TEAEs): Dizziness postural ([2]; MAD, 0.2 mg/day, n = 6): 1(1.6) n (%)
Number of TEAEs (% of total TEAEs): Feeling hot ([2]; MAD, 0.2 mg/day, n = 6): 1(1.6) n (%)
Number of TEAEs (% of total TEAEs): Headache ([2]; MAD, 0.2 mg/day, n = 6): 3 (4.9) n (%)
Number of TEAEs (% of total TEAEs): Hematoma ([2]; MAD, 0.2 mg/day, n = 6): 1 (1.6) n (%)
Number of TEAEs (% of total TEAEs): Muscle spasms ([2]; MAD, 0.2 mg/day, n = 6): 1(1.6) n (%)
Number of TEAEs (% of total TEAEs): Palpitations ([2]; MAD, 0.2 mg/day, n = 6): 1 (1.6) n (%)
Number of TEAEs (% of total TEAEs): Total ([2]; MAD, 0.2 mg/day, n = 6): 10 (16.4) n (%)
Number of TEAEs (% of total TEAEs): Apathy ([2]; MAD, 0.6 mg/day, n = 6): 1 (1.6) n (%)
Number of TEAEs (% of total TEAEs): Asthenia ([2]; MAD, 0.6 mg/day, n = 6): 1 (1.6) n (%)
Number of TEAEs (% of total TEAEs): Blunted affect ([2]; MAD, 0.6 mg/day, n = 6): 2 (3.3) n (%)
Number of TEAEs (% of total TEAEs): Daydreaming ([2]; MAD, 0.6 mg/day, n = 6): 1 (1.6) n (%)
Number of TEAEs (% of total TEAEs): Dyspepsia ([2]; MAD, 0.6 mg/day, n = 6): 1 (1.6) n (%)
Number of TEAEs (% of total TEAEs): Euphoric mood ([2]; MAD, 0.6 mg/day, n = 6): 1 (1.6) n (%)
Number of TEAEs (% of total TEAEs): Feeling drunk ([2]; MAD, 0.6 mg/day, n = 6): 1 (1.6) n (%)
Number of TEAEs (% of total TEAEs): Headache ([2]; MAD, 0.6 mg/day, n = 6): 1 (1.6) n (%)
Number of TEAEs (% of total TEAEs): Somnolence ([2]; MAD, 0.6 mg/day, n = 6): 2 (3.3) n (%)
Number of TEAEs (% of total TEAEs): Total ([2]; MAD, 0.6 mg/day, n = 6): 11 (18.0) n (%)
Number of TEAEs (% of total TEAEs): Asthenia ([2]; MAD, 1.0 mg/day, n = 6): 1 (1.6) n (%)
Number of TEAEs (% of total TEAEs): Constipation ([2]; MAD, 1.0 mg/day, n = 6): 1 (1.6) n (%)
Number of TEAEs (% of total TEAEs): Dizziness postural ([2]; MAD, 1.0 mg/day, n = 6): 1 (1.6) n (%)
Number of TEAEs (% of total TEAEs): Dry mouth ([2]; MAD, 1.0 mg/day, n = 6): 4 (6.5) n (%)
Number of TEAEs (% of total TEAEs): Feeling cold ([2]; MAD, 1.0 mg/day, n = 6): 3 (4.9) n (%)
Number of TEAEs (% of total TEAEs): Headache ([2]; MAD, 1.0 mg/day, n = 6): 2 (3.3) n (%)
Number of TEAEs (% of total TEAEs): Nasopharyngitis ([2]; MAD, 1.0 mg/day, n = 6): 1 (1.6) n (%)
Number of TEAEs (% of total TEAEs): Total ([2]; MAD, 1.0 mg/day, n = 6): 13 (21.3) n (%)
Number of TEAEs (% of total TEAEs): Dry mouth ([2]; MAD, 1.5 mg/day, n = 6): 3 (4.9) n (%)
Number of TEAEs (% of total TEAEs): Headache ([2]; MAD, 1.5 mg/day, n = 6): 2 (3.3) n (%)
Number of TEAEs (% of total TEAEs): Salivary hypersecretion ([2]; MAD, 1.5 mg/day, n = 6): 1 (1.6) n (%)
Number of TEAEs (% of total TEAEs): Somnolence ([2]; MAD, 1.5 mg/day, n = 6): 1 (1.6) n (%)
Number of TEAEs (% of total TEAEs): Total ([2]; MAD, 1.5 mg/day, n = 6): 7 (11.5) n (%)
Number of TEAEs (% of total TEAEs): Dry mouth ([2]; MAD, 2.5 mg/day, n = 6): 1 (1.6) n (%)
Number of TEAEs (% of total TEAEs): Total ([2]; MAD, 2.5 mg/day, n = 6): 1 (1.6) n (%)
Number of TEAEs (% of total TEAEs): Headache ([2]; MAD, 4.0 mg/day, n = 3): 2 (3.3) n (%)
Number of TEAEs (% of total TEAEs): Total ([2]; MAD, 4.0 mg/day, n = 3): 2 (3.3) n (%)
